Source: ChEMBL document CHEMBL4689842, “EUbOPEN Chemogenomics Library wave 1” (2021)

Tested on: HEK-293T
Assay: Multiplex assay against HEK293T;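 for Population Tubulin-Different-Phenotype (%): share of the cells with healthy nuclei that show this phenotype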
Format: toxicity, cell-based
Conditions: human
Procedure, shortened: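 Per cents of healthy-nucleus cells form the tubulin, mitochondrial-mass and membrane-permeability phenotype values. Live cells were stained at seeding with Hoechst33342, BioTracker Green Microtubule Cytoskeleton Dye, MitoTracker Red and Annexin V Alexa Fluor 680. After compound addition they were imaged on a CQ1 microscope at 37°C and 5% CO2, and CellPathfinder machine-learning gating split them into Hoechst high-intensity objects or normal cells, normal cells into healthy, pyknosed or fragmented nuclei, and pyknosed cells into mitotic or apoptotic.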

[1] = 12 h, 1 µM, compound concentration 1 uM, replicate 1
[2] = 12 h, 1 µM, compound concentration 1 uM, replicate 2
[3] = 12 h, 10 µM, compound concentration 10 uM, replicate 1
[4] = 12 h, 10 µM, compound concentration 10 uM, replicate 2
[5] = 24 h, 1 µM, compound concentration 1 uM, replicate 1
[6] = 24 h, 1 µM, compound concentration 1 uM, replicate 2
[7] = 24 h, 10 µM, compound concentration 10 uM, replicate 1
[8] = 24 h, 10 µM, compound concentration 10 uM, replicate 2
[9] = 48 h, 1 µM, compound concentration 1 uM, replicate 1
[10] = 48 h, 1 µM, compound concentration 1 uM, replicate 2
[11] = 48 h, 10 µM, compound concentration 10 uM, replicate 1
[12] = 48 h, 10 µM, compound concentration 10 uM, replicate 2

## CNc1oc(-c2cccc3ccccc23)nc1C#N
[1]
  Population Apoptotic (%): 59%
  Population Fragmented Nuclei (%): 14%
  Population Healthy Nuclei (%): 60%
  Population Hoechst High Intensity Objects (%): 30%
  Population Membrane Permeable-Phenotype (%): 3%
  Population Mitochondria Different-Phenotype (%): 62%
  Population Mitotic Cells (%): 40%
  Population Normal (%): 69%
  Population Pyknosed Nuclei (%): 25%
  Population Tubulin-Different-Phenotype (%): 31%
  Total Cell Count: 276
[2]
  Population Apoptotic (%): 14%
  Population Fragmented Nuclei (%): 8%
  Population Healthy Nuclei (%): 61%
  Population Hoechst High Intensity Objects (%): 11%
  Population Membrane Permeable-Phenotype (%): 8%
  Population Mitochondria Different-Phenotype (%): 16%
  Population Mitotic Cells (%): 85%
  Population Normal (%): 88%
  Population Pyknosed Nuclei (%): 29%
  Population Tubulin-Different-Phenotype (%): 12%
  Total Cell Count: 270
[3]
  Population Apoptotic (%): 41%
  Population Fragmented Nuclei (%): 83%
  Population Healthy Nuclei (%): 15%
  Population Hoechst High Intensity Objects (%): 41%
  Population Membrane Permeable-Phenotype (%): 0%
  Population Mitochondria Different-Phenotype (%): 1%
  Population Mitotic Cells (%): 58%
  Population Normal (%): 58%
  Population Pyknosed Nuclei (%): 1%
  Population Tubulin-Different-Phenotype (%): 0%
  Total Cell Count: 2858
[4]
  Population Apoptotic (%): 25%
  Population Fragmented Nuclei (%): 86%
  Population Healthy Nuclei (%): 12%
  Population Hoechst High Intensity Objects (%): 47%
  Population Membrane Permeable-Phenotype (%): 4%
  Population Mitochondria Different-Phenotype (%): 2%
  Population Mitotic Cells (%): 75%
  Population Normal (%): 52%
  Population Pyknosed Nuclei (%): 0%
  Population Tubulin-Different-Phenotype (%): 1%
  Total Cell Count: 2861
[5]
  Population Apoptotic (%): 38%
  Population Fragmented Nuclei (%): 17%
  Population Healthy Nuclei (%): 64%
  Population Hoechst High Intensity Objects (%): 29%
  Population Membrane Permeable-Phenotype (%): 6%
  Population Mitochondria Different-Phenotype (%): 41%
  Population Mitotic Cells (%): 61%
  Population Normal (%): 70%
  Population Pyknosed Nuclei (%): 17%
  Population Tubulin-Different-Phenotype (%): 25%
  Total Cell Count: 325
[6]
  Population Apoptotic (%): 32%
  Population Fragmented Nuclei (%): 6%
  Population Healthy Nuclei (%): 79%
  Population Hoechst High Intensity Objects (%): 14%
  Population Membrane Permeable-Phenotype (%): 15%
  Population Mitochondria Different-Phenotype (%): 8%
  Population Mitotic Cells (%): 67%
  Population Normal (%): 85%
  Population Pyknosed Nuclei (%): 13%
  Population Tubulin-Different-Phenotype (%): 26%
  Total Cell Count: 316
[7]
  Population Apoptotic (%): 15%
  Population Fragmented Nuclei (%): 83%
  Population Healthy Nuclei (%): 15%
  Population Hoechst High Intensity Objects (%): 40%
  Population Membrane Permeable-Phenotype (%): 0%
  Population Mitotic Cells (%): 84%
  Population Normal (%): 59%
  Population Pyknosed Nuclei (%): 0%
  Population Tubulin-Different-Phenotype (%): 0%
  Total Cell Count: 2556
[8]
  Population Apoptotic (%): 13%
  Population Fragmented Nuclei (%): 88%
  Population Healthy Nuclei (%): 10%
  Population Hoechst High Intensity Objects (%): 48%
  Population Membrane Permeable-Phenotype (%): 4%
  Population Mitochondria Different-Phenotype (%): 1%
  Population Mitotic Cells (%): 86%
  Population Normal (%): 51%
  Population Pyknosed Nuclei (%): 1%
  Population Tubulin-Different-Phenotype (%): 3%
  Total Cell Count: 2734
[9]
  Population Apoptotic (%): 39%
  Population Fragmented Nuclei (%): 14%
  Population Healthy Nuclei (%): 78%
  Population Hoechst High Intensity Objects (%): 32%
  Population Membrane Permeable-Phenotype (%): 2%
  Population Mitochondria Different-Phenotype (%): 17%
  Population Mitotic Cells (%): 60%
  Population Normal (%): 67%
  Population Pyknosed Nuclei (%): 7%
  Population Tubulin-Different-Phenotype (%): 17%
  Total Cell Count: 470
[10]
  Population Apoptotic (%): 18%
  Population Fragmented Nuclei (%): 8%
  Population Healthy Nuclei (%): 84%
  Population Hoechst High Intensity Objects (%): 14%
  Population Membrane Permeable-Phenotype (%): 7%
  Population Mitochondria Different-Phenotype (%): 3%
  Population Mitotic Cells (%): 81%
  Population Normal (%): 85%
  Population Pyknosed Nuclei (%): 6%
  Population Tubulin-Different-Phenotype (%): 14%
  Total Cell Count: 536
[11]
  Population Apoptotic (%): 15%
  Population Fragmented Nuclei (%): 82%
  Population Healthy Nuclei (%): 16%
  Population Hoechst High Intensity Objects (%): 43%
  Population Membrane Permeable-Phenotype (%): 0%
  Population Mitochondria Different-Phenotype (%): 0%
  Population Mitotic Cells (%): 85%
  Population Normal (%): 56%
  Population Pyknosed Nuclei (%): 1%
  Population Tubulin-Different-Phenotype (%): 0%
  Total Cell Count: 2084
[12]
  Population Apoptotic (%): 16%
  Population Fragmented Nuclei (%): 84%
  Population Healthy Nuclei (%): 14%
  Population Hoechst High Intensity Objects (%): 52%
  Population Membrane Permeable-Phenotype (%): 1%
  Population Mitotic Cells (%): 83%
  Population Normal (%): 47%
  Population Tubulin-Different-Phenotype (%): 1%
  Total Cell Count: 2135
